Measured values published in ChEMBL document CHEMBL3785077 (J Med Chem, 2016).

What was measured:
Acetylcholinesterase [1] = biological target: T1, Acetylcholinesterase (Homo sapiens, UniProt P22303); assay: Inhibition of human acetylcholinesterase using […] as substrate at 100 uM preincubated for 4.5 mins followed by substrate addition measured after 2.5 mins by Ellman's spectrophotometric method
Cholinesterase [2] = biological target: T2, Cholinesterase (Equus caballus, UniProt P81908); assay: Inhibition of equine serum butyrylcholinesterase using […] as substrate preincubated for 30 mins followed by substrate addition measured after 2.5 mins by Ellman's spectrophotometric method
Method in brief: (§1)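 Ellman assay at 25 °C in phosphate buffer pH 8.0. Enzyme (AChE from human erythrocytes, BChE from equine or human serum; 2.5 units/mL stock with 2 mg/mL BSA) and DTNB (0.3 mM in assay) preincubated with compound from ethanol stocks (1 nM−1 mM in assay). Ethanol control, triplicates, IC50 from activity vs log concentration.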

Cholinesterase [3] = biological target: T2, Cholinesterase; assay: Inhibition of equine serum butyrylcholinesterase using […] as substrate preincubated for 4.5 mins followed by substrate addition measured after 2.5 mins by Ellman's spectrophotometric method
Method in brief: as §1, with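 “assay). Acetyl- or butyrylthiocholine added (452 μM in assay), absorbance at 412 nm after 2.5 min.” for “assay).”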

Acetylcholinesterase [4] = biological target: T1, Acetylcholinesterase; assay: Inhibition of human acetylcholinesterase using […] as substrate preincubated for 4.5 mins followed by substrate addition measured after 2.5 mins by Ellman's spectrophotometric method
Method in brief: as §1, with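 “assay). Acetyl- or butyrylthiocholine added (452 μM in assay), absorbance at 412 nm after 2.5 min.” for “assay).”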

Acetylcholinesterase [5] = biological target: T1, Acetylcholinesterase; assay: Inhibition of human acetylcholinesterase using […] as substrate at 10 uM preincubated for 4.5 mins followed by substrate addition measured after 2.5 mins by Ellman's spectrophotometric method
[6] = biological target: Cholinesterase (Equus caballus) (UniProt P81908); assay: Pseudo-irreversible inhibition of equine serum butyrylcholinesterase assessed as carbamoylation rate of inhibitor from reversible enzyme inhibitor complex to carbamoylated enzyme using p-nitrophenyl butyrate as substrate preincubated for 5 to 40 mins followed by substrate addition by double reciprocal plot analysis
[7] = biological target: Cholinesterase (Equus caballus) (UniProt P81908); assay: (§2) Pseudo-irreversible inhibition of equine serum butyrylcholinesterase assessed as apparent affinity between enzyme and inhibitor at equilibrium state using p-nitrophenyl butyrate as substrate preincubated for 5 to 40 mins followed by substrate addition by double reciprocal plot analysis
[8] = biological target: Cholinesterase (Equus caballus) (UniProt P81908); assay: as §2, with “assessed as ratio of carbamoylation rate of inhibitor to apparent affinity” for “assessed as apparent affinity”

T2 sequence (P81908 whole entry): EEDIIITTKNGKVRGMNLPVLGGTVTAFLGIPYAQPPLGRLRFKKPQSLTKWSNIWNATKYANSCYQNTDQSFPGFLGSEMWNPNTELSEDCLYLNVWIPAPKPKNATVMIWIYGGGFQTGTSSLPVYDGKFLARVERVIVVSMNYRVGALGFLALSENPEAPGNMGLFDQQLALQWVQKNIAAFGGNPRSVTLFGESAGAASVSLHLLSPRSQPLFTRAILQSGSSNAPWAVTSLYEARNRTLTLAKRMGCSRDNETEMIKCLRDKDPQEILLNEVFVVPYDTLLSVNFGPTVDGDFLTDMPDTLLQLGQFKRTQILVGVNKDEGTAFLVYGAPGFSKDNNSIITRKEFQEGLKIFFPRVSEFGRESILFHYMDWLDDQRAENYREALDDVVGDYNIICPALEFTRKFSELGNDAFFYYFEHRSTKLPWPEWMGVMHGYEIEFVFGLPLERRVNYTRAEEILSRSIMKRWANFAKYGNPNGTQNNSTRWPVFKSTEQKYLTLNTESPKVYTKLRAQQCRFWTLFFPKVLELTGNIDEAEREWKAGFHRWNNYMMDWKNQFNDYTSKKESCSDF
Cholinesterase (Equus caballus), sequence (P81908 whole entry): as above
T1 sequence (P22303 whole entry): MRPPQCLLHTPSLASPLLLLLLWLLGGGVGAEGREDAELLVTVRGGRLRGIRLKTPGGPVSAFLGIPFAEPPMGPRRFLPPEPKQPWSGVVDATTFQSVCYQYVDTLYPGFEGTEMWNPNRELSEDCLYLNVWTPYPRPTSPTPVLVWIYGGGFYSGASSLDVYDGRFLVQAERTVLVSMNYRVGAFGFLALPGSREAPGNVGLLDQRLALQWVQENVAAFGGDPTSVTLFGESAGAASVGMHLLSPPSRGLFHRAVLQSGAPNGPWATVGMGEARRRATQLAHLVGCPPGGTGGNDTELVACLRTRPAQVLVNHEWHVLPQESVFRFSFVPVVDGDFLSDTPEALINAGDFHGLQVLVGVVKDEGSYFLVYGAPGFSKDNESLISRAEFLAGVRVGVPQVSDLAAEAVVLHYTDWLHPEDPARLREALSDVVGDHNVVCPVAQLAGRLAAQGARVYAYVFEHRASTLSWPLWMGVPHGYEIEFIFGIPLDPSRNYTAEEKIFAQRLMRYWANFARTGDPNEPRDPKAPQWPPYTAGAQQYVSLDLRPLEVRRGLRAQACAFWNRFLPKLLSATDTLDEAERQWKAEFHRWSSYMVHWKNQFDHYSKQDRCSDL

Structure (SMILES)	inhibition (Acetylcholinesterase [1])	IC50 (Cholinesterase [2])	IC50 (Cholinesterase [3])	IC50 (Acetylcholinesterase [4])	other results
CCCCCCCNC(=O)Oc1ccc2c(c1)CN(C)C(c1ccoc1)N2C (stereo not drawn)	12%	0.083 µM			
CC(C)N1Cc2cc(O)ccc2N(C)C1c1ccccc1 (stereo not drawn)			55.8 µM	253 µM	
CCCCCCCNC(=O)Oc1ccc2c(c1)CN(C)C(c1ccccc1OC)N2C (stereo not drawn)		0.238 µM			inhibition (Acetylcholinesterase [5]): 47%
Cc1ccccc1C1N(C)Cc2cc(O)ccc2N1C (stereo not drawn)			92.4 µM	143 µM	
CN1Cc2cc(O)ccc2N(C)C1c1cccc(Cl)c1 (stereo not drawn)			2.1 µM	242 µM	
CCCCCCCNC(=O)Oc1ccc2c(c1)CN(CCC)C(c1ccccc1)N2C (stereo not drawn)	46%	0.04 µM			
CCCCCCCNC(=O)Oc1ccc2nc(-c3ccccc3)ncc2c1	22%	1.8 µM			K [6]: 0.14 min⁻¹; K [7]: 1060 nM; Ratio [8]: 0.13 µM⁻¹ min⁻¹
CN1Cc2cc(O)ccc2N(C)C1c1ccncc1 (stereo not drawn)			2.1 µM	242 µM	
CCCCCCCNC(=O)Oc1ccc2c(c1)CN(C)C(c1ccc(C(F)(F)F)cc1)N2C (stereo not drawn)	59%	2.7 µM			K [6]: 0.05 min⁻¹; K [7]: 756 nM; Ratio [8]: 0.07 µM⁻¹ min⁻¹
CCCN1Cc2cc(O)ccc2N(C)C1c1ccccc1 (stereo not drawn)			22.8 µM	279 µM	
CCCCCCCNC(=O)Oc1ccc2c(c1)CN(C)C(c1c(Cl)cccc1Cl)N2C (stereo not drawn)		0.531 µM			K [6]: 0.23 min⁻¹; K [7]: 4120 nM; Ratio [8]: 0.06 µM⁻¹ min⁻¹; inhibition (Acetylcholinesterase [5]): 33%
CN1Cc2cc(O)ccc2N(C)C1c1cccc2ccccc12 (stereo not drawn)			2.8 µM	342 µM	
CCCCCCCNC(=O)Oc1ccc2c(c1)CN(C)C(c1cccc(OC)c1)N2C (stereo not drawn)	10%	0.208 µM			K [6]: 0.18 min⁻¹; K [7]: 622 nM; Ratio [8]: 0.29 µM⁻¹ min⁻¹
CCCCCCCNC(=O)Oc1ccc2c(c1)CN(C)C(c1cccnc1)N2C (stereo not drawn)	18%	0.565 µM			
CN1Cc2cc(O)ccc2N(C)C1c1cc[nH]c1 (stereo not drawn)			15.3 µM	116 µM	
CN1Cc2cc(O)ccc2N(C)C1c1ccc(F)cc1 (stereo not drawn)			58.9 µM	143 µM	
CCCCCCCNC(=O)Oc1ccc2c(c1)CN(C)C(c1ccncc1)N2C (stereo not drawn)	16%	0.723 µM			

Structure (SMILES)	inhibition (Acetylcholinesterase [1])	IC50 (Cholinesterase [2])	IC50 (Cholinesterase [3])	IC50 (Acetylcholinesterase [4])	other results
CN1Cc2cc(O)ccc2N(C)C1c1ccc(Cl)cc1 (stereo not drawn)			13.8 µM	236 µM	
CCCCCCCNC(=O)Oc1ccc2c(c1)CN(C)C(c1ccc(Cl)cc1)N2C (stereo not drawn)	24%	0.115 µM			
Cc1ccc(C2N(C)Cc3cc(O)ccc3N2C)cc1 (stereo not drawn)			22.6 µM	110 µM	
Cc1cccc(C2N(C)Cc3cc(O)ccc3N2C)c1 (stereo not drawn)			17.4 µM	437 µM	
CN1Cc2cc(O)ccc2N(C)C1c1ccoc1 (stereo not drawn)			196 µM	342 µM	
CCCCCCCNC(=O)Oc1ccc2c(c1)CN(C)C(c1cccc(C)c1)N2C (stereo not drawn)	27%	0.199 µM			
CCCCCCCNC(=O)Oc1ccc2c(c1)CN(C)C(c1cccc(Cl)c1)N2C (stereo not drawn)	39%	0.096 µM			K [6]: 0.16 min⁻¹; K [7]: 227 nM; Ratio [8]: 0.7 µM⁻¹ min⁻¹
COc1ccccc1C1N(C)Cc2cc(O)ccc2N1C (stereo not drawn)			9.9 µM	193 µM	
CCCCCCCNC(=O)Oc1ccc2c(c1)CN(C)C(c1ccccc1C)N2C (stereo not drawn)		0.251 µM			inhibition (Acetylcholinesterase [5]): 18%
CCCCCCCNC(=O)Oc1ccc2c(c1)CN(C)C(c1ccccc1Cl)N2C (stereo not drawn)		0.474 µM			inhibition (Acetylcholinesterase [5]): 48%
CCCCCCCNC(=O)Oc1ccc2c(c1)CN(C)C(c1ccc3ccccc3c1)N2C (stereo not drawn)		0.374 µM			inhibition (Acetylcholinesterase [5]): 5%
CCCCCCCNC(=O)Oc1ccc2c(c1)CN(C)C(c1ccc(C)cc1)N2C (stereo not drawn)	9%	0.231 µM			
CN1Cc2cc(O)ccc2N(C)C1c1ccc(C(F)(F)F)cc1 (stereo not drawn)			64.6 µM		
CN1Cc2cc(O)ccc2N(C)C1c1c(Cl)cccc1Cl (stereo not drawn)			7.1 µM	13.5 µM	
CCCCCCCNC(=O)Oc1ccc2c(c1)CN(C)C(c1ccsc1)N2C (stereo not drawn)	13%	0.022 µM			
CCCCCCCNC(=O)Oc1ccc2c(c1)CN(C(C)C)C(c1ccccc1)N2C (stereo not drawn)	33%	0.021 µM			K [6]: 0.16 min⁻¹; K [7]: 186 nM; Ratio [8]: 0.86 µM⁻¹ min⁻¹
